pIC50: −log10 of the molar value. Calls of active or inactive are those of the source. The calls are words filed in the database; no cut-off is given here.
Key:
HCT-116 [1] = experiment: Induction of autophagy in human HCT-116 cells assessed as upregulation of LC3-II expression at 0.5 uM incubated for 48 hrs by Western blot analysis; format: functional, cell-based
HCT-116 [2] = experiment: Induction of apoptosis in human HCT-116 cells assessed as nuclear fragmentation at 0.5 uM incubated for 48 hrs by Hoechst 33342 staining based analysis; format: functional, cell-based
Procedure, shortened: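 HCT116 on coverslips at 5×10^4 cells/well, treated 48 h at 0.5 µM after 24 h attachment. PBS-washed, stained 10 min with Hoechst 33342 (final 1 µg/ml). Nuclei inspected at once by fluorescence microscopy at 640X for chromatin condensation and nuclear fragmentation.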

HCT-116 [3] = experiment: Induction of morphological changes in human HCT-116 cells assessed as appearance of elongated fusiform-shaped cells at 0.5 uM incubated for 48 hrs by scanning electron microscopic analysis; format: functional, cell-based
Procedure, shortened: (§1)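 HCT116 on coverslips, treated 48 h at 0.5 µM. Coverslips rinsed in PBS pH 7.4, fixed in 4% glutaraldehyde for 30 min at 4 °C, then imaged by scanning electron microscopy at 5000X and 20000X.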

HCT-116 [4] = experiment: Induction of cell death in human HCT-116 cells assessed as membrane blebbing at 0.5 uM incubated for 48 hrs by acridine orange and ethidium bromide staining based fluorescence microscopic analysis; format: functional
Procedure, shortened: (§2)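 HCT116 on coverslips (5×10^4 cells/well), 24 h attachment, then exposed 48 h to 0.5 µM. PBS-washed and stained a few minutes with a 1:1 mix of acridine orange (100 µg/mL) and ethidium bromide (100 µg/mL). Viewed at once by fluorescence microscopy at 640X, scoring green vs orange nuclei and punctate cytoplasmic staining.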

HCT-116 [5] = experiment: Induction of cell death in human HCT-116 cells assessed as loss of membrane integrity at 0.5 uM incubated for 48 hrs by acridine orange and ethidium bromide staining based fluorescence microscopic analysis; format: functional; procedure, shortened: as §2
HCT-116 [6] = experiment: Cytotoxicity against human HCT-116 cells assessed as inhibition of cell proliferation incubated for 48 hrs by MTT assay; format: functional, cell-based; details: HCT-116, 48 h
Procedure, shortened: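 Cells kept in DMEM with 10% heat-inactivated FBS, penicillin/streptomycin, 37 °C, 5% CO2. Plated at 5×10^3 cells/well and left 24 h, then exposed 48 h to 80, 20, 5, 1.25, 0.31 and 0.078 µM (diluted from 5 mM DMSO stocks). MTT added for 2 h at 37 °C, formazan dissolved in DMSO, A570 read. Blank subtracted, viability taken relative to untreated cells. IC50 from a sigmoidal fit of % inhibition vs log concentration. Three experiments, each in triplicate.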

HCT-116 [7] = experiment: Induction of autophagy in human HCT-116 cells assessed as downregulation of LC3B-I expression at 0.5 uM incubated for 48 hrs by Western blot analysis; format: functional, cell-based
MCF7 [8] = experiment: Induction of morphological changes in human MCF7 cells assessed as appearance of filamentous protrusions at 1 uM incubated for 48 hrs by inverted phase-contrast microscopic analysis; format: functional, cell-based
HCT-116 [9] = experiment: Induction of morphological changes in human HCT-116 cells assessed as reduction in cell clumps at 0.5 uM incubated for 48 hrs by inverted phase-contrast microscopic analysis; format: functional, cell-based
HCT-116 [10] = experiment: Induction of cell death in human HCT-116 cells assessed as effect on Bcl2 protein expression at 0.5 uM incubated for 48 hrs by Western blot analysis; format: functional, cell-based
[11] = Selectivity index, ratio of IC50 for hTERT-RPE1 cells to IC50 for human MCF7 cells; format: toxicity; details: hTERT-RPE1 cells versus MCF7 cells, read-out: Ratio IC50
Procedure, shortened: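 Ratio of the hTERT-RPE-1 MTT IC50 to the IC50 in HCT116 or MCF-7. Each IC50 comes from a 48 h MTT assay (0.078–80 µM, sigmoidal fit), three experiments in triplicate.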

MCF7 [12] = experiment: Induction of morphological changes in human MCF7 cells assessed as development of long elongations from filamentous protrusions resembling filopodia at 1 uM incubated for 48 hrs by inverted phase-contrast microscopic analysis; format: functional, cell-based
HCT-116 [13] = experiment: Induction of morphological changes in human HCT-116 cells assessed as tunneling nanotubes formation at 0.5 uM incubated for 48 hrs by scanning electron microscopic analysis; format: functional, cell-based; procedure, shortened: as §1
HCT-116 [14] = experiment: Induction of cell death in human HCT-116 cells assessed as increase in orange fluorescence at 0.5 uM incubated for 48 hrs by acridine orange and ethidium bromide staining based fluorescence microscopic analysis; format: functional; procedure, shortened: as §2
HCT-116 [15] = experiment: Induction of cell death in human HCT-116 cells assessed as appearance of acidic vesicular organelles by measuring bright punctate dots in cytoplasm at 0.5 uM incubated for 48 hrs by acridine orange and ethidium bromide staining based fluorescence microscopic analysis; format: functional; procedure, shortened: as §2
HCT-116 [16] = experiment: Induction of morphological changes in human HCT-116 cells assessed as alteration in intercellular adhesion at 0.5 uM incubated for 48 hrs by scanning electron microscopic analysis; format: functional, cell-based; procedure, shortened: as §1
HCT-116 [17] = experiment: Induction of morphological changes in human HCT-116 cells assessed as appearance of filamentous protrusions at 0.5 uM incubated for 48 hrs by inverted phase-contrast microscopic analysis; format: functional, cell-based
HCT-116 [18] = experiment: Induction of intracellular ROS generation in human HCT-116 cells at IC50 by DCFH-DA staining based analysis; format: functional, cell-based; details: time 24-48 hrs, TDE = time-dependent effect
Procedure, shortened: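 HCT116 plated at 5×10^3 cells/well, grown overnight, then exposed 24 h or 48 h at the IC50 concentration. Loaded with 10 µM DCFH-DA for 30 min at 37 °C, medium swapped for PBS. Fluorescence read at ex 488/em 525 nm, normalized to cell number from a parallel MTT assay and to untreated cells. Triplicate, mean ±SD, Student's t-test.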

HCT-116 [19] = experiment: Induction of autophagy in human HCT-116 cells assessed as effect on Beclin-1 protein expression at 0.5 uM incubated for 48 hrs by Western blot analysis; format: functional, cell-based
HCT-116 [20] = experiment: Induction of autophagy in human HCT-116 cells assessed as upregulation of Atg-7 protein expression at 0.5 uM incubated for 48 hrs by Western blot analysis; format: functional, cell-based
HCT-116 [21] = experiment: Induction of autophagy in human HCT-116 cells assessed as upregulation of Beclin-1 protein expression at 0.5 uM incubated for 48 hrs by Western blot analysis; format: functional, cell-based

Compound	Activity (HCT-116 [1])	Activity (HCT-116 [2])	Activity (HCT-116 [3])	Activity (HCT-116 [4])	Activity (HCT-116 [5])	pIC50 (HCT-116 [6])	Activity (HCT-116 [7])	Activity (MCF7 [8])	Activity (HCT-116 [9])	Activity (HCT-116 [10])	selectivity ratio [11]	Activity (MCF7 [12])	Activity (HCT-116 [13])	Activity (HCT-116 [14])	Activity (HCT-116 [15])	Activity (HCT-116 [16])	Activity (HCT-116 [17])	Activity (HCT-116 [18])	Activity (HCT-116 [19])	also measured
O=C(c1cc(Br)ccc1O)c1[nH]c(Cl)c(Br)c1Br	Active	inactive	Active	Active	Active	6.39	Active	Active	Active	Active	~100	Active	Active	Active	Active	Active	Active	Tde	Active	–
O=C(c1cc(Br)ccc1O)c1[nH]c(Br)c(Br)c1Br	–	inactive	Active	Active	Active	6.46	–	Active	Active	Active	~100	Active	Active	Active	Active	Active	Active	Tde	Active	–
O=C(c1cc(Br)cc(Br)c1O)c1[nH]c(Br)c(Br)c1Br	–	inactive	Active	Active	Active	5.89	–	Active	Active	Active	–	Active	Active	Active	Active	Active	Active	Tde	–	Activity (HCT-116 [20]): Active; Activity (HCT-116 [21]): Active
O=C(c1cc(Br)ccc1O)c1[nH]c(Cl)c(Cl)c1Br	Active	inactive	Active	Active	Active	6.06	Active	Active	Active	Active	~100	Active	Active	Active	Active	Active	Active	Tde	Active	–
O=C(c1cc(Br)ccc1O)c1[nH]c(Br)c(Cl)c1Br	–	inactive	Active	Active	Active	6.31	–	Active	Active	Active	~100	Active	Active	Active	Active	Active	Active	Tde	Active	–

Reference: ChEMBL document CHEMBL5360579, “Exploring the anticancer activity and the mechanism of action of pyrrolomycins F obtained by microwave-assisted total synthesis” (Eur J Med Chem, 2023)
